pIC50: −log10 of the molar value.
Experiments:
[1] = molecular target: Prostaglandin G/H synthase 1 (Homo sapiens, UniProt P23219)
Rattus norvegicus [2] = experiment: Effect on perforated ulcers(PU) at the dose of 100 mg/kg.; type: functional
In short: (§1)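 Male Wistar rats (150-175 g), fed freely, 10/group, dosed orally once daily for 4 consecutive days in 0.5% methyl cellulose/0.1% Tween. Anaesthetised 24 h after last dose; cardiac blood taken for hemoglobin. Whole intestine opened and scored macroscopically for perforated and nonperforated ulcers (index 0-3); value is ulcer score per incidence (% animals with ulcers).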

Rattus norvegicus [3] = experiment: In vivo inhibition of carrageenan-induced hyperalgesia in rats; type: functional
In short: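 Fasted male Wistar rats (200-230 g) given oral drug, then 0.1 mL 1% carrageenan into the left hind paw 1 h later. At 5 h, walking difficulty was scored 0-2 by a blinded observer. Percentage inhibition was taken against vehicle, and ED50 was found by linear regression over four doses (6-8 rats/group).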

Rattus norvegicus [4] = experiment: In vivo inhibition of adjuvant arthritis in rats; type: functional
Rattus norvegicus [5] = experiment: In vivo inhibition of carrageenan-induced air pouch in rats; type: functional
In short: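 Air pouch made in fasted male Wistar rats (150-175 g, 6/group) by injecting 20 mL air subcutaneously on the back on day 0. Oral gavage on day 3, then 5 mL 0.4% carrageenan into the pouch 1 h later.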

Rattus norvegicus [6] = species: Rattus norvegicus; experiment: Hemoglobin levels in the different assays ranged from 11.5-14.7 g/dl.; type: functional
Rattus norvegicus [7] = experiment: In vivo inhibition of pyresis in rats; type: functional
In short: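 Male Wistar rats (180-200 g, 6/group) were injected subcutaneously with 15% yeast extract in saline ([…]) and fasted overnight. Next morning rectal temperature was taken, and oral dosing followed 1 h later. Temperature was recorded hourly for 5 h.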

Rattus norvegicus [8] = experiment: Inhibition of carrageenan paw edema in rats; type: functional
In short: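 Fasted male Wistar rats (150-175 g, 6/group) dosed orally in 0.5% methyl cellulose/0.1% Tween (10 mL/kg). One hour later, 0.1 mL 1% carrageenan in saline was given subcutaneously into the left hind paw.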

Rattus norvegicus [9] = experiment: Effect on non perforated ulcers(NPU) at the dose of 100 mg/kg.; type: functional
In short: as §1

Rattus norvegicus [10] = experiment: Effect on perforated ulcers(PU) at the dose of 10 mg/kg.; type: functional
In short: as §1

Rattus norvegicus [11] = experiment: Effect on non perforated ulcers(NPU) at the dose of 10 mg/kg.; type: functional
In short: as §1

Chain of Prostaglandin G/H synthase 1 (P23219 whole entry): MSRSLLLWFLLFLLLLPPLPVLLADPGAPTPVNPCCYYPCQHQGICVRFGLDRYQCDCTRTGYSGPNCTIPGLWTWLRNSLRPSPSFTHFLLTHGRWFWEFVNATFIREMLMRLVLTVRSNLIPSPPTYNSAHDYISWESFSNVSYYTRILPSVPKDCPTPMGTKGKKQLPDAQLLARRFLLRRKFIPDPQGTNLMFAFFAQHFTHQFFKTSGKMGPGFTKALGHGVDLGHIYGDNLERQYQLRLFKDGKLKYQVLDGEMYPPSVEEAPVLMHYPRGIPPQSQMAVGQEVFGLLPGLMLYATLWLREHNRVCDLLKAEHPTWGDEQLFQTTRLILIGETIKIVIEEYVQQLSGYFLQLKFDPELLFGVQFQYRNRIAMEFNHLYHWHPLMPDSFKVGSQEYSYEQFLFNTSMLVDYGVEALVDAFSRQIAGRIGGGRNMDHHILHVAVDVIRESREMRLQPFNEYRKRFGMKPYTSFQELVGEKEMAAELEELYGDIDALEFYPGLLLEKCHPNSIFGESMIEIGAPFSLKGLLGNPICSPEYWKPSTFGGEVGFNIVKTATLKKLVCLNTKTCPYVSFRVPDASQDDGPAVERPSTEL

Row | Compound | pIC50 [1] | Ulcer score (Rattus norvegicus [2]) | ED50 (Rattus norvegicus [3]) [mg/kg] | ED50 (Rattus norvegicus [4]) [mg/kg] | ED35 (Rattus norvegicus [5]) [mg/kg] | Hgb levels (Rattus norvegicus [6]) [g/dL] | ED50 (Rattus norvegicus [7]) [mg/kg] | ED35 (Rattus norvegicus [8]) [mg/kg] | Ulcer score (Rattus norvegicus [9]) | Ulcer score (Rattus norvegicus [10]) | Ulcer score (Rattus norvegicus [11])
1 | NS(=O)(=O)c1ccc(-c2coc(=O)n2-c2cccc3ccccc23)cc1 | 4.43 | – | – | – | – | – | – | – | – | – | –
2 | CS(=O)(=O)c1ccc(-c2coc(=O)n2-c2ccccc2)cc1 | 4.47 | – | – | – | – | – | – | – | – | – | –
3 | Cc1cccc(-n2c(-c3ccc(S(N)(=O)=O)cc3)c(C)oc2=O)c1 | 4.77 | – | – | – | – | – | – | – | – | – | –
4 | NS(=O)(=O)c1ccc(-c2coc(=O)n2-c2ccccc2)cc1 | 4.61 | 0 | 1.1 | 0.15 | 1.2 | 14.8 | 0.5 | 0.4 | 0 | – | –
5 | Cc1ccc(-c2cc(C(F)(F)F)nn2-c2ccc(S(N)(=O)=O)cc2)cc1 [CELECOXIB] | – | 0 | 6.2 | 0.5 | 3 | 13.2 | 0.6 | 1.1 | 0 | – | –
6 | Cc1oc(=O)n(-c2ccccc2)c1-c1ccc(S(N)(=O)=O)cc1 | 4.31 | – | 7.7 | > 3 | – | – | – | 1.7 | – | – | –
7 | CS(=O)(=O)c1ccc(-c2coc(=O)n2-c2ccc(F)cc2)cc1 | 5.29 | – | 2.5 | 2.8 | – | – | – | 0.6 | – | – | –
8 | NS(=O)(=O)c1ccc(-c2coc(=O)n2-c2cccc(Cl)c2)cc1 | 4.97 | – | – | – | – | – | – | 1.3 | – | – | –
9 | COc1ccc(-n2c(-c3ccc(S(N)(=O)=O)cc3)coc2=O)cc1F | 5.29 | – | – | – | – | – | – | 3 | – | – | –
10 | Cc1oc(=O)n(-c2ccc(F)cc2)c1-c1ccc(S(N)(=O)=O)cc1 | 4.34 | – | 14 | 3 | – | – | – | 1.1 | – | – | –
11 | CS(=O)(=O)c1ccc(-c2coc(=O)n2-c2ccccc2F)cc1 | 4.87 | – | 32 | > 3 | – | – | – | 2.4 | – | – | –
12 | NS(=O)(=O)c1ccc(-c2coc(=O)n2-c2cccc(C(=O)O)c2)cc1 | < 4.00 | – | – | – | – | – | – | – | – | – | –
13 | Cc1oc(=O)n(-c2ccc(Cl)c(Cl)c2)c1-c1ccc(S(N)(=O)=O)cc1 | 5.06 | 0 | 3 | 1.6 | 0.85 | 14.6 | 8.7 | 4.4 | 0 | – | –
14 | NS(=O)(=O)c1ccc(-c2coc(=O)n2-c2ccc(F)cc2)cc1 | 4.88 | 0 | 3.9 | 0.6 | 0.4 | 12.6 | 2.4 | 2 | 0 | – | –
15 | COc1ccc2cc([C@H](C)C(=O)O)ccc2c1 [NAPROXEN] | – | – | 5.2 | 6.1 | 1.4 | 7.5 | 0.8 | 0.45 | – | – | –
16 | COc1ccc(-n2c(-c3ccc(S(N)(=O)=O)cc3)coc2=O)cc1 | 6.05 | – | – | – | – | – | – | – | – | – | –
17 | NS(=O)(=O)c1ccc(-c2coc(=O)n2-c2ccc(F)cc2F)cc1 | 4.82 | – | – | – | – | – | – | – | – | – | –
18 | NS(=O)(=O)c1ccc(-c2coc(=O)n2-c2ccc(C(F)(F)F)cc2)cc1 | < 4.00 | 0 | 8.1 | 1 | 2.6 | 11.5 | 11 | 2.4 | 0 | – | –

Row | Compound | pIC50 [1] | Ulcer score (Rattus norvegicus [2]) | ED50 (Rattus norvegicus [3]) [mg/kg] | ED50 (Rattus norvegicus [4]) [mg/kg] | ED35 (Rattus norvegicus [5]) [mg/kg] | Hgb levels (Rattus norvegicus [6]) [g/dL] | ED50 (Rattus norvegicus [7]) [mg/kg] | ED35 (Rattus norvegicus [8]) [mg/kg] | Ulcer score (Rattus norvegicus [9]) | Ulcer score (Rattus norvegicus [10]) | Ulcer score (Rattus norvegicus [11])
19 | Cc1ccc(-n2c(-c3ccc(S(C)(=O)=O)cc3)coc2=O)cc1 | 4.94 | – | – | – | – | – | – | – | – | – | –
20 | NS(=O)(=O)c1ccc(-c2coc(=O)n2-c2ccc(Cl)cc2)cc1 | 5.15 | 3 | 0.5 | 0.2 | 1.2 | 12.5 | 2.3 | 1.6 | 2.1 | – | –
21 | NS(=O)(=O)c1ccc(-c2coc(=O)n2-c2ccccc2F)cc1 | 4.55 | 0 | 2.7 | 0.27 | 1.6 | 11.6 | 1.2 | 1.7 | 0 | – | –
22 | NS(=O)(=O)c1ccc(-c2coc(=O)n2-c2ccc(Cl)c(Cl)c2)cc1 | 5.82 | – | – | – | – | – | – | – | – | – | –
23 | COc1ccc2c(c1)c(CC(=O)O)c(C)n2C(=O)c1ccc(Cl)cc1 [INDOMETHACIN] | – | – | 1.2 | 0.22 | 2 | 5.7 | 1.5 | 1 | – | 280 | 300
24 | NS(=O)(=O)c1ccc(-c2coc(=O)n2-c2ccccc2Cl)cc1 | 4.45 | – | – | – | – | – | – | – | – | – | –
25 | CCc1ccc(-n2c(-c3ccc(S(C)(=O)=O)cc3)coc2=O)cc1 | 4.37 | – | – | – | – | – | – | – | – | – | –
26 | Cc1ccc(-n2c(-c3ccc(S(N)(=O)=O)cc3)c(C)oc2=O)cc1 | 4.36 | – | – | – | – | – | – | 2.6 | – | – | –
27 | Cc1ccccc1-n1c(-c2ccc(S(N)(=O)=O)cc2)coc1=O | 4.54 | – | – | – | – | – | – | – | – | – | –
28 | CS(=O)(=O)c1ccc(-c2coc(=O)n2-c2ccc(F)cc2F)cc1 | 5.16 | – | 21 | 2.5 | – | – | – | 1.4 | – | – | –
29 | CS(=O)(=O)c1ccc(-c2coc(=O)n2-c2ccc(C(F)(F)F)cc2)cc1 | < 4.00 | – | – | – | – | – | – | – | – | – | –
30 | CS(=O)(=O)c1ccc(-c2coc(=O)n2-c2ccc(Cl)cc2)cc1 | 4.87 | – | – | – | – | – | – | 10 | – | – | –
31 | COc1ccc(-n2c(-c3ccc(S(N)(=O)=O)cc3)coc2=O)cc1Cl | 5.24 | – | – | – | – | – | – | 2.4 | – | – | –
32 | NS(=O)(=O)c1ccc(-c2coc(=O)n2-c2ccc(C(=O)O)cc2)cc1 | < 4.00 | – | – | – | – | – | – | – | – | – | –
33 | NS(=O)(=O)c1ccc(-c2coc(=O)n2C2CCCCC2)cc1 | < 4.00 | – | – | – | – | – | – | – | – | – | –
34 | CCc1ccc(-n2c(-c3ccc(S(N)(=O)=O)cc3)coc2=O)cc1 | 4.98 | – | – | – | – | – | – | – | – | – | –
35 | Cc1cccc(-n2c(-c3ccc(S(N)(=O)=O)cc3)coc2=O)c1 | 5.18 | 0 | 7.2 | 0.6 | 0.47 | 12.8 | 1.8 | 0.9 | 0 | – | –
36 | Cc1ccc(-n2c(-c3ccc(S(N)(=O)=O)cc3)coc2=O)cc1 | 4.96 | 0 | 3.8 | 0.34 | 1.7 | 12.9 | 3.3 | 0.7 | 0 | – | –
